Measurements as given in ChEMBL document CHEMBL1240310, “Combinatorial chemistry identifies high-affinity peptidomimetics against alpha4beta1 integrin for in vivo tumor imaging” (Nat Chem Biol, 2006).
The source made the active and inactive calls. No cut-off for these calls is given here.

How the values were obtained:
Mus musculus [1] = experiment: In vivo inhibition of alpha4beta1 integrin expressed in human Molt-4 cells xenografted into mouse at 60 nmol/kg, iv up to 24 hrs by NIRF imaging; assay type: functional, organism-based
Summary of the method: (§1)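 Nude (nu/nu) mice bearing subcutaneous shoulder Molt-4 xenografts (about 5 × 10^6 cells injected; tumors 0.5–1.0 cm). Probe made by complexing biotinylated ligand with SA-Alexa Fluor680 at 5:1 molar ratio, 1 h, 4 °C. Given 60 nmol kg-1 i.v. (n = 3). Imaged under pentobarbital anesthesia (60 mg kg-1 i.p.) at 0–44 h; excitation 625 nm, emission 700 nm, 30 s exposure. Tumor vs normal ROI intensities compared.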

CHO [2] = experiment: Binding affinity to alpha4beta1 integrin G184A mutant expressed in CHO cells by flow cytometry; assay type: cell-based
Summary of the method: (§2)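 CHO cells stably expressing wild-type or single-Ala mutant human α4 paired with endogenous hamster β1. Cells incubated with biotinylated ligand in TBS (1 mM Mn2+), then SA-PE, and read by flow cytometry. Binding normalized to α4 expression measured with mAb B5G10. Mean ± s.d. of triplicates.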

[3] = target: T1, Integrin alpha-4/beta-1 (Homo sapiens) (UniProt P05556+P13612); experiment: Binding affinity to alpha4beta1 integrin expressed in CHO cells by flow cytometry; assay type: cell-based
Summary of the method: (§3)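 Cells (0.5 × 10^6) incubated with biotinylated ligand (100 nM) for 1 h at 4 °C in TBS with 1 mM Mg2+/Mn2+, washed, then stained with SA-PE. Fluorescence of 10,000 cells read by flow cytometry. Integrin-transfected CHO lines as previously described; α4 expression probed with anti-α4 mAb P1H4 plus FITC secondary.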

[4] = target: T1, Integrin alpha-4/beta-1 (Homo sapiens); experiment: Binding affinity to alpha4beta1 integrin expressed in human K562 cells by flow cytometry; assay type: cell-based; summary of the method: as §3
[5] = target: Integrin alpha2/beta1 (Homo sapiens) (UniProt P05556+P17301); experiment: Binding affinity to alpha2beta1 integrin expressed in CHO cells by flow cytometry; assay type: cell-based; summary of the method: as §3
[6] = target: ITGA6-ITGB1 complex (Homo sapiens) (UniProt P05556+P23229); experiment: Binding affinity to alpha6beta1 integrin expressed in CHO cells by flow cytometry; assay type: cell-based; summary of the method: as §3
[7] = target: ITGB1-ITGA9 complex (Homo sapiens) (UniProt P05556+Q13797); experiment: Binding affinity to alpha9beta1 integrin expressed in CHO cells by flow cytometry; assay type: cell-based; summary of the method: as §3
[8] = target: Intercellular adhesion molecule (ICAM-1), Integrin alpha-L/beta-2 (Homo sapiens) (UniProt P20701+P05362+P05107); experiment: Binding affinity to alphaLbeta2 integrin expressed in CHO cells by flow cytometry; assay type: cell-based; summary of the method: as §3
[9] = target: Integrin alpha-M/beta-2 (Homo sapiens) (UniProt P05107+P11215); experiment: Binding affinity to alphaMbeta2 integrin expressed in CHO cells by flow cytometry; assay type: cell-based; summary of the method: as §3
Integrin alpha-M/beta-2 (Homo sapiens), sequence (P05107 23-769 limits assumed, other chains not shown): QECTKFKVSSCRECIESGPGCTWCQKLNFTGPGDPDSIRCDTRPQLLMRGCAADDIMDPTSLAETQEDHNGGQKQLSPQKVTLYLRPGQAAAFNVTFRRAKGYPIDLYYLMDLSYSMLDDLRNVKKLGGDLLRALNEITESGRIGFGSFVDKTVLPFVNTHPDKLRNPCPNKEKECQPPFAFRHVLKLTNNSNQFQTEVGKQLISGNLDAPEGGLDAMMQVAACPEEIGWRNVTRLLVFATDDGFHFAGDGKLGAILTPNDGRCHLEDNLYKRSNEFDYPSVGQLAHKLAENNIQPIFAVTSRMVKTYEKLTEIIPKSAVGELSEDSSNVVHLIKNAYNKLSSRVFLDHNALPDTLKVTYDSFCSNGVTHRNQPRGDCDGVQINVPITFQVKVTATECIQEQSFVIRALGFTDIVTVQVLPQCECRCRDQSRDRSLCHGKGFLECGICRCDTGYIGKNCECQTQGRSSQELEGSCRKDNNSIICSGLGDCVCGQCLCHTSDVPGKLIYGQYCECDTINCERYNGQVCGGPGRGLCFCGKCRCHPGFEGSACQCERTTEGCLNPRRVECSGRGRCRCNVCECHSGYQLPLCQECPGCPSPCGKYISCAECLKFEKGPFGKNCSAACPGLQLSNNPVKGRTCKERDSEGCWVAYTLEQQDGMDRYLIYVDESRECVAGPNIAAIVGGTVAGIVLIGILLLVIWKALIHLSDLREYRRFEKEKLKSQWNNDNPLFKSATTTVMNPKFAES

[10] = target: T1, Integrin alpha-4/beta-1 (Homo sapiens); experiment: Binding affinity to alpha4beta1 integrin transfected human Molt-4 cells by flow cytometry; assay type: cell-based; summary of the method: as §3
[11] = target: T1, Integrin alpha-4/beta-1 (Homo sapiens); experiment: Binding affinity to alpha4beta1 integrin expressed in human Reh cells by flow cytometry; assay type: cell-based; summary of the method: as §3
[12] = target: T1, Integrin alpha-4/beta-1 (Homo sapiens); experiment: Binding affinity to alpha4beta1 integrin expressed in human HL-60 cells by flow cytometry; assay type: cell-based; summary of the method: as §3
CHO [13] = experiment: Binding affinity to human alpha4 G181A mutant/hamster beta-1 integrin expressed in CHO cells by flow cytometry; assay type: cell-based; summary of the method: as §2
CHO [14] = experiment: Binding affinity to human alpha4 P183A mutant/hamster beta-1 integrin expressed in CHO cells by flow cytometry; assay type: cell-based; summary of the method: as §2
CHO [15] = experiment: Binding affinity to human alpha4 S185A mutant/hamster beta-1 integrin expressed in CHO cells by flow cytometry; assay type: cell-based; summary of the method: as §2
CHO [16] = experiment: Binding affinity to human alpha4 S186A mutant/hamster beta-1 integrin expressed in CHO cells by flow cytometry; assay type: cell-based; summary of the method: as §2
CHO [17] = experiment: Binding affinity to human alpha4 Y187A mutant/hamster beta-1 integrin expressed in CHO cells by flow cytometry; assay type: cell-based; summary of the method: as §2
CHO [18] = experiment: Binding affinity to human alpha4 W188A mutant/hamster beta-1 integrin expressed in CHO cells by flow cytometry; assay type: cell-based; summary of the method: as §2
CHO [19] = experiment: Binding affinity to human alpha4 T189A mutant/hamster beta-1 integrin expressed in CHO cells by flow cytometry; assay type: cell-based; summary of the method: as §2
CHO [20] = experiment: Binding affinity to human alpha4 G190A mutant/hamster beta-1 integrin expressed in CHO cells by flow cytometry; assay type: cell-based; summary of the method: as §2
CHO [21] = experiment: Binding affinity to human alpha4 S191A mutant/hamster beta-1 integrin expressed in CHO cells by flow cytometry; assay type: cell-based; summary of the method: as §2
CHO [22] = experiment: Binding affinity to human alpha4 Y195A mutant/hamster beta-1 integrin expressed in CHO cells by flow cytometry; assay type: cell-based; summary of the method: as §2
CHO [23] = experiment: Binding affinity to human alpha4 N196A mutant/hamster beta-1 integrin expressed in CHO cells by flow cytometry; assay type: cell-based; summary of the method: as §2
CHO [24] = experiment: Binding affinity to human alpha4 N200A mutant/hamster beta-1 integrin expressed in CHO cells by flow cytometry; assay type: cell-based; summary of the method: as §2
CHO [25] = experiment: Binding affinity to human alpha4 K201A mutant/hamster beta-1 integrin expressed in CHO cells by flow cytometry; assay type: cell-based; summary of the method: as §2
CHO [26] = experiment: Binding affinity to human alpha4 Y202A mutant/hamster beta-1 integrin expressed in CHO cells by flow cytometry; assay type: cell-based; summary of the method: as §2
CHO [27] = experiment: Binding affinity to human alpha4 K203A mutant/hamster beta-1 integrin expressed in CHO cells by flow cytometry; assay type: cell-based; summary of the method: as §2
Mus musculus [28] = experiment: In vivo inhibition of alpha4beta1 integrin expressed in human Molt-4 cells xenografted into mouse at 60 nmol/kg, iv up to 44 hrs by NIRF imaging; assay type: functional, organism-based; summary of the method: as §1
[29] = target: T1, Integrin alpha-4/beta-1 (Homo sapiens); experiment: Inhibition of integrin alpha-4-beta-1-mediated Jurkat cell adhesion to VCAM-1 coated surface by BCECF fluorescence analysis; assay type: cell-based
[30] = target: T1, Integrin alpha-4/beta-1 (Homo sapiens); experiment: Inhibition of integrin alpha-4-beta-1-mediated Jurkat cell adhesion to CS-1 coated surface by BCECF fluorescence analysis
[31] = target: T1, Integrin alpha-4/beta-1 (Homo sapiens); experiment: Binding affinity to alpha4beta1 integrin expressed in peripheral blood lymphocytes; assay type: cell-based
Summary of the method: (§4)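 Normal peripheral blood lymphocytes isolated from healthy-donor blood by Ficoll-Paque gradient. Cells (0.5 × 10^6) incubated 1 h at 4 °C with biotinylated ligand (100 nM) in TBS, then SA-PE, and 10,000 cells read by flow cytometry. Mn2+ added for integrin activation where indicated. Activation state checked with anti-β1 LIBS mAb.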

[32] = target: T1, Integrin alpha-4/beta-1 (Homo sapiens); experiment: Binding affinity to alpha4beta1 integrin expressed in peripheral blood lymphocytes in presence of Mn2+; assay type: cell-based; summary of the method: as §4
CHO [33] = experiment: Binding affinity to wild type human alpha4hamster beta-1 integrin expressed […] cells by flow cytometry; assay type: cell-based; summary of the method: as §2

In the case of `Cc1ccccc1NC(=O)Nc1ccc(CC(=O)N[C@@H](CCCCNC(=O)/C=C/c2cccnc2)C(=O)N[C@@H](CCCC(=O)O)C(=O)NC2(C(=O)NCCOCCOCCNC(=O)CCC(=O)NCCOCCOCCNC(=O)CCC(=O)N[C@@H](CCCCNC(=O)CCCC[C@@H]3SC[C@@H]4NC(=O)N[C@@H]43)C(N)=O)CCCCC2)cc1`, the inhibition (Mus musculus [1]) is reported as “inactive”.

In the case of `Cc1ccccc1NC(=O)Nc1ccc(CC(=O)N[C@@H](CCCCNC(=O)/C=C/c2cccnc2)C(=O)N[C@@H](CCCC(=O)O)C(=O)NC2(C(N)=O)CCCCC2)cc1`, the Activity (CHO [2]) is reported as “Active”, the Activity [3] is reported as “Active” and the Activity [4] is reported as “Active”. The Activity [5] was “inactive”, the Activity [6] was “inactive” and the Activity [7] was “inactive”. The Activity [8] was “inactive”, the Activity [9] was “inactive” and the Activity [10] was “Active”. The Activity [11] was “Active”, the Activity [12] was “Active” and the Activity (CHO [13]) was “Active”. The Activity (CHO [14]) was “Active”, the Activity (CHO [15]) was “Active” and the Activity (CHO [16]) was “Active”. The Activity (CHO [17]) was “inactive”, the Activity (CHO [18]) was “inactive” and the Activity (CHO [19]) was “Active”. For the same molecule, the Activity (CHO [20]) was “inactive”, the Activity (CHO [21]) was “Active” and the Activity (CHO [22]) was “Active”. The Activity (CHO [23]) was “Active”, the Activity (CHO [24]) was “Active” and the Activity (CHO [25]) was “Active”. For the same molecule, the Activity (CHO [26]) was “Active”, the Activity (CHO [27]) was “Active” and the inhibition (Mus musculus [28]) was “Active”. For the same molecule, the inhibition [29] was “Active”, the inhibition [30] was “Active” and the Activity [31] was “inactive”. The Activity [32] was “Active” and the Activity (CHO [33]) was “Active”.
